Assay results from the RNAGym collection of RNA variant scans (doi:10.1126/science.aae0568).
This sample holds only a part of the variants without activity.

B1: tRNA (parent)
chain: GUUCCGUUGGCGUAAUGGUAACGCGUCUCCCUCCUAAGGAGAAGACUGCGGGUUCGAGUCCCGUACGGAACG

Variants of: B1
Assay: yeast fitness relative to wild type (ratio to wild type); higher = fitter; tRNA-Arg(CCU), competitive growth, 37 C, YPD
Procedure, shortened: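 Gene amplicons from the start population and from each of six end populations were read by 100-nucleotide paired-end sequencing. Those end populations came from pooled Saccharomyces cerevisiae strains carrying tRNA-Arg(CCU) gene variants at the native locus, competed in YPD at 37°C for 24 hours. Fitness relative to wild type was worked out from changes in genotype frequencies. Genotypes needed ≥ 100 starting reads, and estimates < 0.5 were set to 0.5.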

First: C22U U26A C34A A37U G48C
Second: U13G A36U A40C
The yeast fitness of the first is higher: 0.799 for the first, no more than 0.5 for the second.

Compared with G17A G39C G56C, G9A A20G C62U is higher in yeast fitness: no more than 0.5 for the first, 0.736 for the second.

Going from U59A U64G to U13A G41A, the yeast fitness rises from 0.52 to 0.714.

C22G A36G A37G C60G A69G and C4A C27G C29G G68U cannot be ordered by yeast fitness: no more than 0.5 for the first, no more than 0.5 for the second.

First: G12A U19C A21U A45U G50A G68C A69U
Second: C49G C62A
The yeast fitness of the first is lower: no more than 0.5 for the first, 0.845 for the second.

Compared with U47C G51A, U3A A36U is lower in yeast fitness: 0.906 for the first, 0.681 for the second.

First: U19C C22A C55G C62U
Second: G50A A65G
The yeast fitness of the first is lower: no more than 0.5 for the first, 1.03 for the second.

Compared with U64C G68C, C4A U54G A65U is lower in yeast fitness: 0.978 for the first, no more than 0.5 for the second.

Compared with U7A G39A A45G U47G, C27U A42G G67A is lower in yeast fitness: 0.623 for the first, 0.589 for the second.

First: G10C C29A C33A G52A
Second: U8A C31U A37G
The yeast fitness of the first is higher: 0.57 for the first, no more than 0.5 for the second.

C5G U16A G39A and C5A G17A C34A cannot be ordered by yeast fitness: no more than 0.5 for the first, no more than 0.5 for the second.

Compared with C5G A14C C29A C31G U54A A70U, A14G C31U C34U G38A C46U is lower in yeast fitness: 0.545 for the first, no more than 0.5 for the second.

Compared with C11U U54C A57G, C27G C60A is lower in yeast fitness: 0.553 for the first, no more than 0.5 for the second.

Going from A45U C62U to G12C A20C U47A A70G, the yeast fitness falls from 1.07 to 0.755.

First: U7A U19G G58A
Second: C24A U28C
The yeast fitness of the first is lower: no more than 0.5 for the first, 0.568 for the second.

Going from C11U A42U to C22G C29A A37U C49A, the yeast fitness falls from 0.897 to no more than 0.5.

Going from G10C C31G C33U to G10C C29G A40G, the yeast fitness falls from 0.698 to no more than 0.5.

G6A C27G C34G A65C and C5A U13G A14G U32A A42U G52A U54A C60G cannot be ordered by yeast fitness: no more than 0.5 for the first, no more than 0.5 for the second.

C27G C30G G56U G63A and A14C G44A C46A G52A C66U cannot be ordered by yeast fitness: no more than 0.5 for the first, no more than 0.5 for the second.

Going from C11A G39A C61U C62A to C11G C27U A36U A37U G41C A43C C49G C62G, the yeast fitness falls from 0.624 to 0.604.

U3C A15C A20G and A15U C24G A42C C55U G68U cannot be ordered by yeast fitness: no more than 0.5 for the first, no more than 0.5 for the second.

First: C5A A45C
Second: U8A G25A U26A A42C
The yeast fitness of the first is higher: 0.81 for the first, no more than 0.5 for the second.

U19A A40C C55A C66A and U16C U28C A37C G56A U59C cannot be ordered by yeast fitness: no more than 0.5 for the first, no more than 0.5 for the second.

C5U A20U G56C A65G A70U and U8A G18C G41A cannot be ordered by yeast fitness: no more than 0.5 for the first, no more than 0.5 for the second.

First: U8A G17A C24U
Second: C30G C33A C49A
The yeast fitness of the first is higher: 0.95 for the first, 0.618 for the second.

G23A A42G A45U G63C U64C A65G and C4A G9C C30A G39A G56C cannot be ordered by yeast fitness: no more than 0.5 for the first, no more than 0.5 for the second.

G23A A42U C61G U64A and C30G G48A U53C A70U cannot be ordered by yeast fitness: no more than 0.5 for the first, no more than 0.5 for the second.

First: C24G C29G A37G G52A C62U
Second: C22G C24G U47C
The yeast fitness of the first is lower: no more than 0.5 for the first, 0.642 for the second.

U2A C5A U16C C30A and C22U A36U C62G G63A cannot be ordered by yeast fitness: no more than 0.5 for the first, no more than 0.5 for the second.

First: G12C G39C G68C
Second: A20U C34G A36C C55U
The yeast fitness of the first is lower: no more than 0.5 for the first, 0.528 for the second.

First: C30U A45C G58A G67U
Second: G12A G25C
The yeast fitness of the first is lower: no more than 0.5 for the first, 0.961 for the second.

C27G C31U C34G A37G G44A and A36U C61U G63A C66U cannot be ordered by yeast fitness: no more than 0.5 for the first, no more than 0.5 for the second.

Going from A40U G52C to G18A C22U A40C G68C, the yeast fitness falls from 0.608 to no more than 0.5.

First: A21C C46U A65U
Second: C5G G48A C62G A69U
The yeast fitness of the first is lower: 0.556 for the first, 0.768 for the second.

First: G12A C24U G25A C30U C46A
Second: U7C C60G
The yeast fitness of the first is lower: 0.571 for the first, 0.583 for the second.

Going from U28C A37C A40U C55U to U2C A14C G39A A57U, the yeast fitness falls from 0.525 to no more than 0.5.

First: C4A C24G
Second: G50A C60U
The yeast fitness of the first is lower: 0.714 for the first, 0.819 for the second.

C31A A40G A43G G52C U59G and C22G C27G C29G C34A A36G A43U A65U cannot be ordered by yeast fitness: no more than 0.5 for the first, no more than 0.5 for the second.

G23A C30A U54C C55U and C11A A37C A45G cannot be ordered by yeast fitness: no more than 0.5 for the first, no more than 0.5 for the second.

First: A57G U59C
Second: C4U A14U A21C A45C A69U
The yeast fitness of the first is higher: 0.864 for the first, no more than 0.5 for the second.

Compared with U16A C49U G67A, A43C C61A is higher in yeast fitness: 0.67 for the first, 0.776 for the second.

First: A43C C61U
Second: U2C C61U G68A
The yeast fitness of the first is higher: 0.956 for the first, no more than 0.5 for the second.

First: C29G G48C C60G
Second: C4A A20G G44C A45G C61U
The yeast fitness of the first is higher: 0.515 for the first, no more than 0.5 for the second.

First: C27U C46U C61A
Second: U3G U16G A21G C29A U32C C33U C34A
The yeast fitness of the first is lower: no more than 0.5 for the first, 0.788 for the second.

First: A14U A15G G18A
Second: A40G C55U
The yeast fitness of the first is lower: no more than 0.5 for the first, 0.663 for the second.

U3A G12C G58A C66U and C24G C27U C33U G50A cannot be ordered by yeast fitness: no more than 0.5 for the first, no more than 0.5 for the second.

Going from C4U C55U A65G to C11U A14U C27U A40G, the yeast fitness falls from 0.554 to no more than 0.5.

G6C U8C A21C and A14G A15C G51C C61G cannot be ordered by yeast fitness: no more than 0.5 for the first, no more than 0.5 for the second.

First: U2G G25A U53A G63A
Second: U3G C24U C31U A69U
The yeast fitness of the first is lower: 0.563 for the first, 0.839 for the second.

Going from G9C A14U C27G C29U C46U C60G to U8C C24A, the yeast fitness rises from 0.596 to 0.616.

First: U13A C34G G50A C60G C61U
Second: U7A C29A G58A C61G A70U
The yeast fitness of the first is lower: no more than 0.5 for the first, 0.665 for the second.

First: C5U C30G A69C A70G
Second: C4U C46G C61G A65C
The yeast fitness of the first is lower: no more than 0.5 for the first, 0.588 for the second.

First: C29A C33G A45C
Second: C11A G23A C30U C31G
The yeast fitness of the first is higher: 0.543 for the first, no more than 0.5 for the second.

Going from G23C U26A C29G A36U to G38A G58C, the yeast fitness rises from 0.68 to 1.

A15G U19C A37U C49U G51A U64A and U3C A37C C49G cannot be ordered by yeast fitness: no more than 0.5 for the first, no more than 0.5 for the second.

Compared with A42U A57C A65U, A42C U64G is higher in yeast fitness: 0.589 for the first, 0.596 for the second.

Going from C27G U32C C62U to U28G A40C A42G A69C, the yeast fitness rises from 0.62 to 0.808.

C4G G17A G25C C66U and U2A U16A G56C A57G cannot be ordered by yeast fitness: no more than 0.5 for the first, no more than 0.5 for the second.

Compared with U3A C24U U53A, A20G A36U C49G is lower in yeast fitness: 0.548 for the first, no more than 0.5 for the second.

Compared with G10C C34A A57U, C24U G48A is higher in yeast fitness: 0.577 for the first, 0.915 for the second.

G12C U32G C49G C55A and G10C C30G C55A cannot be ordered by yeast fitness: no more than 0.5 for the first, no more than 0.5 for the second.

First: G10A G58A
Second: G10C C29U A40U A65U
The yeast fitness of the first is higher: 0.767 for the first, no more than 0.5 for the second.

First: G44U G52A C55G A69U
Second: U13G G68A
The yeast fitness of the first is lower: no more than 0.5 for the first, 0.798 for the second.

First: C34U A40C
Second: G6C C60A
The yeast fitness of the first is higher: 0.613 for the first, 0.583 for the second.

First: U8C G18A
Second: U13C A36U C62U G63C A70C
The yeast fitness of the first is higher: 0.686 for the first, no more than 0.5 for the second.

Compared with G9A A20U, U3A C11A C33U G68C is lower in yeast fitness: 0.829 for the first, no more than 0.5 for the second.

Compared with A20U A40G A57G, U2C C4U A70C is higher in yeast fitness: 0.67 for the first, 0.733 for the second.

Compared with A14C U16C G44A U54C C61U A69C, A21G C49U A65C is higher in yeast fitness: no more than 0.5 for the first, 0.747 for the second.

First: C60A A70C
Second: C5A C22A A40G C60A
The yeast fitness of the first is higher: 0.621 for the first, no more than 0.5 for the second.

A20C A21U C27G A42U A69C and U8A C34G A37U A42U A57G cannot be ordered by yeast fitness: no more than 0.5 for the first, no more than 0.5 for the second.

A20C G25C C33A C55A and U28C G51C A65C cannot be ordered by yeast fitness: no more than 0.5 for the first, no more than 0.5 for the second.

Compared with G23A C29U C30A G67A, C29G C33A is higher in yeast fitness: no more than 0.5 for the first, 0.641 for the second.

U16A G52A A57C C66U and G10C A15U C29G C46U G51C C61G cannot be ordered by yeast fitness: no more than 0.5 for the first, no more than 0.5 for the second.

First: G25C A65G
Second: U2C C24G C61G
The yeast fitness of the first is higher: 1 for the first, no more than 0.5 for the second.

Compared with A20G G39C A45C C49G, G18A A20U C29G A37U is higher in yeast fitness: no more than 0.5 for the first, 0.563 for the second.

Compared with U26C G58A, C5U A65U G67A is lower in yeast fitness: 1 for the first, 0.921 for the second.

First: U16C G68A
Second: U2C G23C C55G
The yeast fitness of the first is higher: 0.767 for the first, 0.553 for the second.

First: U3A C11U C55G A65C
Second: A20U U26A C55U
The yeast fitness of the first is lower: no more than 0.5 for the first, 0.747 for the second.

Going from U8C C22A U64A G68C to C24U U59A C60G, the yeast fitness rises from no more than 0.5 to 0.754.

First: C31U U47G
Second: U19G A40G C55G A65C
The yeast fitness of the first is higher: 0.526 for the first, no more than 0.5 for the second.

First: A15C U35G
Second: G12C U59C A69C
The yeast fitness of the first is lower: 0.621 for the first, 0.665 for the second.

Going from A45C C61A to A65C C66U, the yeast fitness rises from 0.797 to 0.89.

Going from C30U C31U A37G A43G to A40G A43U C46G C49G C62U, the yeast fitness rises from no more than 0.5 to 0.532.

With A43C G52C C55U A69C the yeast fitness was no more than 0.5.
